Assay outcomes: PubChem, Sanford-Burnham Center for Chemical Genomics
This is a sample that favours compounds with a hit; in the whole collection about 1.7% have one here.
DNMT1 block – DNMT1 (human) enzyme inhibition; P26358; DNMT1 molecular beacon, Hinp1I cleavage, fluorescence; AID 588458; inhibition (reported as % activation of signal), % at 10 µM; 360,000 compounds, 0.83% hits; in the data active means inhibition above about 50%
SUMO1-SIM PPI – modulators of human SUMO1-mediated protein-protein interactions. SUMO1 binding to a labelled peptide, TR-FRET, 1 h. inhibition, % at 20 µM. 360,000 compounds, 0.33% hits. AID 602429; in the data active means inhibition above about 37%
Target sequence (P63165 whole entry, looked up): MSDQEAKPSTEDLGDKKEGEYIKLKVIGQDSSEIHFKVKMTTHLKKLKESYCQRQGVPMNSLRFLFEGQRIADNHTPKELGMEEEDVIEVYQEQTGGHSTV
STEP inh – inhibitors of human striatal-enriched phosphatase STEP; recombinant STEP, OMFP fluorogenic substrate, fluorescence; inhibition, % at 20 µM; 360,000 compounds, 0.25% hits;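 active means inhibition at 20 µM, scaled per plate between control wells, above about 37%, limit read from the data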;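 further: 0% = DMSO with enzyme and substrate and 100% = substrate only without enzyme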
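System: STEP (striatal-enriched tyrosine phosphatase) enzyme, cell-free; medium: Bis-Tris pH 6.0 buffer with DTT, detergent; dosing: 20 µM, 1% DMSO; times: reaction 20 min, ambient temperature; detection: fluorescence, 480/540 nm; read-out basis: normalized % inhibition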
Scp1 inh – blocks human Scp-1 phosphatase activity | 340,000 compounds, 0.88% hits | Recombinant Scp1, phosphopeptide, malachite green phosphate absorbance | inhibition, % at 20 µM;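 active means inhibition above about 50% at 20 µM, limit read from the data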;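 further: plate controls were DMSO wells with enzyme for no effect and wells lacking enzyme for full effect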
Target sequence (Q9GZU7 76-261 limits assumed): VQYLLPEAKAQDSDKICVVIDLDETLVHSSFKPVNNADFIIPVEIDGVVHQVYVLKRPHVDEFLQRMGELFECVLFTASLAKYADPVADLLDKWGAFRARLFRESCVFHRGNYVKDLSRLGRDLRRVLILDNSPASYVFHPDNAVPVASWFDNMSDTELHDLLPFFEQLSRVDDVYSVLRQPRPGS
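Incubation: 45 min enzyme reaction at room temperature / System: truncated SCP-1 phosphatase (76-261aa) / Reagent: Phospho 17-mer peptide substrate / Buffer or medium: Acidic Tris acetate buffer with magnesium and detergent / Signal: absorbance at 630 nm / Doses: one concentration, 20 µM, with 1.0% DMSO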
LMPTP block – LMPTP (human) inhibition; P24666; recombinant LMPTP-A, OMFP fluorogenic substrate, fluorescence intensity; inhibition, % at 20 µM; 360,000 compounds, 0.22% hits; AID 651560;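 active means compounds that cut the enzyme signal by at least half of the control window in the single-dose screen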;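 further: plate controls were DMSO wells with enzyme plus substrate for no effect and substrate without enzyme for full effect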
Target sequence (P24666 whole entry, looked up): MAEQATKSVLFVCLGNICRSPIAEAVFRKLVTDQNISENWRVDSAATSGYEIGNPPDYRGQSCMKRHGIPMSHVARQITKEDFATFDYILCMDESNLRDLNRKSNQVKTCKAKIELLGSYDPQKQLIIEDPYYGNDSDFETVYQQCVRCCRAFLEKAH
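Test system – LMPTP-A enzyme · Amount – LMPTP-A at 0.625 nM final in the reaction · Buffer or medium – Bis-Tris pH 6.0, DTT, detergent · Reagent – OMFP 400 µM · Doses – single 20 µM dose · Schedule – reaction 50 min, room temperature, dark · Detection – fluorescence intensity of OMFP turnover product · Evaluation – percent inhibition versus substrate-only and uninhibited controls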
Active calls of the source: *; nt = no result shown.

SMILES	DNMT1 block	SUMO1-SIM PPI	STEP inh	Scp1 inh	LMPTP block
CN(C)c1cc(-c2ccc(Cl)cc2)oc(=O)c1Cl	0	-22	3	-10	-1
c1ccc(CNc2c3ccccc3nc3ccccc23)cc1	67*	-22	2	-11	61*
O=C(COC(=O)C12CC3CC(CC(C3)C1)C2)Nc1nccs1	6	-4	0	-8	0
c1ccc(-c2nc(NCCCN3CCOCC3)c3ccccc3n2)cc1	-4	3	-1	0	51*
CC[n+]1c(/C=C/c2c[nH]c3ccccc23)ccc2cc(C)ccc21	nt	nt	nt	68*	nt
O=C(NCc1ccco1)c1ccc(S(=O)(=O)N2CCCCC2)cc1	3	-1	-4	3	-2
COCc1cc(CNC(=O)C2CCC(=O)N(Cc3cccc(OC)c3)C2)[nH]n1 (centres undefined)	0	0	1	-11	0
O=C1c2ccccc2C(=O)N1/N=C/c1ccc(O)c(O)c1O	4	36	22	8	68*
Cc1cc(C)nc(/N=c2/ssnc2Cl)c1	-14	20	5	-4	79*
O=C(O)c1cc(C(=O)O)cc(-c2ccc(/C=c3/sc4nc5ccccc5n4c3=O)o2)c1	nt	nt	nt	70*	nt
O=C(NCCC(F)(F)F)C1Cc2c(-c3ccccc3Oc3ccccc3)ccnc2O1 (centres undefined)	-2	2	-1	nt	-1
CCN(c1ccc(C)c(C)c1)S(=O)(=O)c1ccc2c(c1)CCN2C(=O)CCC(=O)O	-2	47*	2	-7	0
COc1ccc(CN(C)C[C@H]2OCCCC[C@@H](C)Oc3ccc(NS(C)(=O)=O)cc3C(=O)N([C@H](C)CO)C[C@@H]2C)cc1	10	0	3	nt	-1
CCN(CC)CCNC(=O)C1(c2ccccc2)CCCCC1	-1	47*	-2	-7	14
CC(C)c1ccc(NC(=O)CCNC(=O)Cn2cnc3ccccc3c2=O)cc1	0	-1	0	8	0
N#C/C(=C\c1ccc([N+](=O)[O-])o1)C(=O)Nc1ccc(F)cc1	32	9	1	57*	6
CCSc1nnc(NC(=O)C2CCCCC2)s1	1	-2	-4	-1	-1
N=C1S/C(=C\c2ccc(-c3cccc(Cl)c3)o2)C(=O)N1c1nccs1	112*	23	2	3	33
O=C(NCc1ccccc1CN1CCCC1)C1CCN(C(=O)c2ccc(Cl)cc2)CC1	0	-15	0	nt	0
NC(=O)CNC(=O)c1ccc(Cl)cc1	2	0	5	7	-2
CC(=Cc1ccccc1)C=C1SC(=S)N(CCCC(=O)Nc2ccc(C(=O)O)cc2)C1=O	10	-2	-1	nt	61*
Cc1cc(N2CCCC2)nc(-c2ccccc2O)n1	0	69*	6	-13	1
CCn1cc(C(=O)O)c(=O)c2cnc(N3CCN(C(=S)NC(=O)c4ccc(OC)cc4)CC3)nc21	3	7	10	-5	65*
CSCC[C@H](NC(=O)[C@H]1CC[C@H](CNC(=O)[C@@H](N)Cc2ccccc2)CC1)C(=O)O	3	7	0	-3	-2
O=C(O)CCCN1C(=O)/C(=C\c2ccc(-c3nc4ccccc4s3)o2)SC1=S	85*	56*	65*	75*	22
SMILES	DNMT1 block	SUMO1-SIM PPI	STEP inh	Scp1 inh	LMPTP block
O=S(c1cc(Cl)cc(Cl)c1O)c1cc(Cl)cc(Cl)c1O	nt	43*	nt	nt	2
CCN(CC)c1ccc(C(=C2C=CC(=[N+](CC)CC)C=C2)c2ccccc2)cc1	30	-4	2	-10	2
COc1ccccc1-c1nnc(SCC(=O)N2CCC(C)CC2)o1	-1	-1	-1	-14	-1
Cc1nnc(NC(=O)CC23CC4CC(CC(C4)C2)C3)s1	1	-1	0	-5	-1
CCOC(=O)[C@]12CCC=C1N(CCC1=CCCCC1)C(=O)[C@H](CC(=O)NCc1cccc3ccccc13)C2	nt	3	nt	nt	2
COc1ccc(CN2CCNC(=O)C2CC(=O)NCCc2nc(C)c3c(n2)CCC3)cc1C (centres undefined)	-2	2	10	-5	-1
COc1ccc(NS(=O)(=O)c2cccc(C(=O)NNC(=O)c3ccccc3O)c2)cc1	2	3	-1	-15	-1
Cc1ccc(NC(=O)CN2C(=O)S/C(=C/c3ccc(O)c([N+](=O)[O-])c3)C2=O)cc1C	-9	3	24	76*	80*
Clc1nssc1=Nc1ccc(Br)cc1	-3	-12	7	-1	50*
Cc1cc(CCNC=O)c(C)c2c1oc1ccccc12	-3	2	1	-10	1
O=C(CNc1ccc2c(c1)OCO2)N/N=C\c1ccccc1Cl	-12	51*	-3	-4	3
COc1ccc(CCn2c(C3CCCCC3)nc3c(c(=O)c4ccccc4n3C)c2=O)cc1	7	34	98*	1	104*
CCOC(=O)COc1cc2c(C(=O)OCC)c(C)oc2cc1Br	2	-1	1	-7	1
CCN(c1ccc(OC)cc1)S(=O)(=O)N1CCCC(C(=O)NC(C)c2ccccc2)C1 (centres undefined)	0	2	4	nt	0
O=C(Oc1ccc([N+](=O)[O-])cc1)C1CC(=O)N(c2ccc3c(c2)OCCO3)C1 (centres undefined)	23	-2	-1	69*	4
CCc1ccc(/C=C2\SC(=S)N(CCCC(=O)Nc3ccc(C(=O)O)cc3)C2=O)cc1	1	-24	16	9	64*
Oc1ccc(N=Cc2ccc(OCc3ccccc3)cc2)cc1	28	63*	3	-11	12
O=C(CSc1nnc2c(n1)[nH]c1ccc(F)cc12)NC1CC1	1	-10	0	-1	0
COc1ccccc1NC(=O)c1cc(N)cc(C(=O)Nc2ccccc2OC)c1	-2	-1	2	-8	1
O=C(O)CCCN1C(=O)/C(=C/C=C/c2ccco2)SC1=S	87*	103*	54*	97*	35
CC[n+]1c(/C=C/c2ccc(OC(C)=O)c(OC)c2)ccc2ccccc21	-4	-44	-1	55*	1
